Most compounds without a hit are left out; they make up all but 2% or so of the library.
ASAP1 inh = ASAP1 ArfGAP inhibition; Q9ULH1; ASAP1-stimulated ARF1 GTP hydrolysis, GDP FP detection; inhibition, % at 16.5 µM; 360,000 compounds, 0.19% hits; AID 624377; in the data active = inhibition above about 25%;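 also: 0% = vehicle with enzyme and substrate and 100% = no enzyme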
TCR-CD3 inh = blocks the human TCR-CD3 interaction; inhibition, % at 9.4 µM; 360,000 compounds, 0.37% hits; TAMRA-labeled TCR probe fluorescence, biochemical; in the data active = inhibition above about 19%;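 also: recombinant mutant TCR 2C K166C tagged with TAMRA read by polarization; 0% = receptor in buffer alone and 100% = receptor with positive control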
ARFGAP1 inhibitor = inhibitors of rat ARFGAP1; Q62848; Arfgap1-stimulated ARF1 GTP hydrolysis, GDP FP detection; inhibition, % at 16.5 µM; 360,000 compounds, 0.26% hits;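 active = inhibition above a per-plate limit, mean inhibition of low control wells plus 3 SD, cut at about 25% in these data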;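 also: 0% = DMSO wells with enzyme and 100% = wells lacking Arfgap1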
Target sequence (Q62848 1-136 limits assumed): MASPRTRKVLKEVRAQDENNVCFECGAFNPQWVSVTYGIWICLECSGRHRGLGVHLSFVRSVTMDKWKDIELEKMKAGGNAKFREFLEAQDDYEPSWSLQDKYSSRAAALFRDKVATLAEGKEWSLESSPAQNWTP
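Material – truncated rat Arfgap1 GAP domain · Buffer or medium – HEPES-based buffer, pH 7.5 · Reagent – human ARF1(Δ1-17)-GTP substrate · Dosing – 16.5 µM single point, 1.26% DMSO · Schedule – GTP hydrolysis reaction 2 h at 25 °C · Technique – GDP detection by fluorescence polarization · Benchmarks – No-Arfgap1 wells (100%) versus DMSO full-reaction wells (0%) · Repeats – single replicate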
UHRF1 binding = blocks human UHRF1 binding to methylated DNA | AID 687016 | inhibition, % at 4.4 µM | 370,000 compounds, 0.75% hits | Q96T88 | UHRF1 binding to methylated oligo, TR-FRET; in the data active = inhibition above about 21%;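 also: UHRF1 SRA domain binding a hemimethylated CpG hairpin DNA probe; 0% = median of test compound wells and 100% = reference inhibitor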
MBD2 DNA inh = MBD2-methylated oligo binding inhibition; Q9UBB5; TR-FRET, MBD2 binding to methylated oligonucleotide; inhibition, % at 4.4 µM; 370,000 compounds, 0.31% hits; in the data active = inhibition above about 13%
Target sequence (Q9UBB5 whole entry, looked up): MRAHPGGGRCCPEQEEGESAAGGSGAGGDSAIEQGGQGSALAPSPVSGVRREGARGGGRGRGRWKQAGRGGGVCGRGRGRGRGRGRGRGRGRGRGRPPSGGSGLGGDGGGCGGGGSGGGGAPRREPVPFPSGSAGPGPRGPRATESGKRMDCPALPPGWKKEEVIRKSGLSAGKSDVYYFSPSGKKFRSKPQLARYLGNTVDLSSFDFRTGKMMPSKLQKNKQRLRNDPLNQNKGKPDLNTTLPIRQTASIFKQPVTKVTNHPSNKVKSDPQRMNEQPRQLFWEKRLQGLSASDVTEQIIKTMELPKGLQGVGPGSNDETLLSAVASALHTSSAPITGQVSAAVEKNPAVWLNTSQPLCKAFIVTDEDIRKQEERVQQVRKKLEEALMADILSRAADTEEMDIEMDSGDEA
LEDGF integ inh = blocks HIV-1 LEDGF/p75-dependent DNA integration; TR-FRET IN-LEDGF/p75 DNA integration, Eu/Cy5; inhibition, % at 3.7 µM; 370,000 compounds, 0.64% hits;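 active = inhibition above the screen-wide mean plus 3 SD, cut at about 13% in these data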;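 also: signal is the Cy5 over europium emission ratio at 671 and 618 nm; 0% = plate median of compound wells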
IN multimer up = counter-screen for LEDGF/p75 integration inhibitors: HIV-1 integrase multimerization activators; shares compounds with LEDGF integ inh; TR-FRET HIV-1 integrase multimerization, biochemical; activation, % at 7.7 µM; 2,000 compounds, 17% hits; AID 1053131; in the data active = activation above about 8.9%
TRFRET interf = counter-screen for LEDGF/p75 integration inhibitors: TR-FRET optical interference; AID 1053135; inhibition, % at 7.7 µM; 2,000 tested, under 10 active; shares compounds with LEDGF integ inh; TR-FRET optical interference counterscreen, HIV-1 IN multimerization;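 active = inhibition above the mean over all tested compounds plus 3 SD, which no compound reached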;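 also: 0% = integrase with antibodies and DMSO and 100% = antibodies without integrase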
LEDGF integ conf = confirmation of HIV-1 LEDGF/p75-dependent integration inhibitors | shares compounds with LEDGF integ inh | TR-FRET LEDGF/p75-dependent HIV-1 integration, biochemical | inhibition, % at 3.7 µM | 2,000 compounds, 36% hits | AID 1053136; in the data active = inhibition above about 14%
* hit, by the source's call.

O=C(C1CCCO1)N1CCN(C2=Nc3ccccc3Sc3ccccc32)CC1 (stereo not given) was read as UHRF1 binding 1.5, MBD2 DNA inh 3.0 and LEDGF integ inh 4.1.
For C[C@@H]1[C@H](O)[C@@H](C)/C=C/C=C/C=C/C=C/C=C/C=C/C=C/[C@H](OC2O[C@H](C)[C@@H](O)[C@H](N)[C@@H]2O)C[C@@H]2O[C@](O)(C[C@@H](O)C[C@@H](O)[C@H](O)CC[C@@H](O)C[C@@H](O)CC(=O)O[C@H]1C)C[C@H](O)[C@H]2C(=O)O (stereo not given in full) the results were UHRF1 binding 8.3, MBD2 DNA inh 5.4, LEDGF integ inh 31.9*, IN multimer up -0.3, TRFRET interf 1.8 and LEDGF integ conf 77.8*.
`C(=C\c1ccc2nncn2c1)/c1ccccc1` gave ASAP1 inh 15.8, TCR-CD3 inh 11.6, ARFGAP1 inhibitor 2.8, UHRF1 binding -3.3, MBD2 DNA inh 1.5, LEDGF integ inh 13.5*, IN multimer up -4.3, TRFRET interf 15.2 and LEDGF integ conf 13.1.
CC1NC(=O)NC1CCCCCC(=O)Nc1ccc(F)cc1 (stereo not given) was read as ASAP1 inh 3.0, TCR-CD3 inh 2.7, ARFGAP1 inhibitor -0.9, UHRF1 binding -3.8, MBD2 DNA inh 4.1, LEDGF integ inh 83.5*, IN multimer up -2.3, TRFRET interf 11.8 and LEDGF integ conf 92.6*.
Screening O=S1(=O)CCOCCCN1Cc1ccc(Cl)cc1 returned ASAP1 inh -8.3, TCR-CD3 inh -0.1, ARFGAP1 inhibitor 7.6, UHRF1 binding 3.1, MBD2 DNA inh 2.2 and LEDGF integ inh 1.2.
For CCNC(=O)c1ccccc1SCc1ccccc1 the results were ASAP1 inh -5.2, TCR-CD3 inh 7.1, ARFGAP1 inhibitor -2.4, UHRF1 binding 9.3, MBD2 DNA inh 4.1, LEDGF integ inh 14.1*, IN multimer up -1.6, TRFRET interf 5.5 and LEDGF integ conf -4.7.
For CCOC(=O)c1cnc(SCC(=O)NNC(=O)c2ccco2)nc1N the results were ASAP1 inh 3.9, TCR-CD3 inh -2.4, ARFGAP1 inhibitor -13.7, UHRF1 binding -0.2, MBD2 DNA inh 5.0, LEDGF integ inh 72.3*, IN multimer up 0.6, TRFRET interf -2.9 and LEDGF integ conf -5.1.
`O=C(Nn1c(COc2ccccc2)nc2ccccc2c1=O)C(Cl)(Cl)Cl` gave ASAP1 inh -5.1, TCR-CD3 inh 3.8, ARFGAP1 inhibitor -4.7, UHRF1 binding 1.5, MBD2 DNA inh 3.0 and LEDGF integ inh -3.5.
Screening Cc1nnc(NC(=O)CCC2CCCCC2)s1 returned ASAP1 inh 10.1, TCR-CD3 inh -1.9, ARFGAP1 inhibitor -4.5, UHRF1 binding 2.7, MBD2 DNA inh 2.8 and LEDGF integ inh -3.9.
CCCCC#CC(CC)NCc1ccc(OC)cc1OC (stereo not given) was read as UHRF1 binding 2.1, MBD2 DNA inh -1.6 and LEDGF integ inh 0.4.
CCOC(=O)c1c(C)c(C(=O)NC2CCCCCC2)c(C)n1C was read as ASAP1 inh 11.0, TCR-CD3 inh 2.1, ARFGAP1 inhibitor -4.9, UHRF1 binding -1.7, MBD2 DNA inh 0.9, LEDGF integ inh 65.7*, IN multimer up -0.8, TRFRET interf 2.9 and LEDGF integ conf 4.5.
`Cc1cccc(C(=O)NC(=S)Nc2ccc(N3CCOCC3)cc2)c1` gave ASAP1 inh -9.9, TCR-CD3 inh 0.2, ARFGAP1 inhibitor -5.2, UHRF1 binding 1.9, MBD2 DNA inh -3.9, LEDGF integ inh 20.5*, IN multimer up 4.6, TRFRET interf -23.3 and LEDGF integ conf -7.0.
For COc1ccc(-n2c(Cn3c(=O)sc4ccccc43)nnc2SCC(=O)N2CCCC2)cc1 the results were ASAP1 inh -2.9, TCR-CD3 inh -3.5, ARFGAP1 inhibitor -4.5, UHRF1 binding -2.7, MBD2 DNA inh 2.2, LEDGF integ inh 31.9*, IN multimer up -0.3, TRFRET interf 1.7 and LEDGF integ conf -0.9.
Cc1ccc(S(=O)(=O)Nc2cc(C(F)(F)F)ccc2N2CCOCC2)c(C)c1 was read as ASAP1 inh -1.3, TCR-CD3 inh -3.2, ARFGAP1 inhibitor 11.3, UHRF1 binding 1.9, MBD2 DNA inh 5.3 and LEDGF integ inh -0.7.
Screening C[C@H]1CN([C@@H](C)CO)C(=O)CCCn2cc(nn2)CO[C@@H]1CN(C)C(=O)Nc1ccccc1F returned ASAP1 inh 9.7, TCR-CD3 inh 2.7, ARFGAP1 inhibitor 4.6, UHRF1 binding 1.1, MBD2 DNA inh -1.5 and LEDGF integ inh 7.7.
For Clc1ccccc1-c1nn2c(-c3cc(-c4ccccc4)n[nH]3)nnc2s1 the results were UHRF1 binding -4.8, MBD2 DNA inh -1.8 and LEDGF integ inh 1.5.
For CC(C)c1cccc(-c2csc(C(C)(O)c3ccccc3)n2)c1 (stereo not given) the results were ASAP1 inh -6.9, TCR-CD3 inh -8.7, ARFGAP1 inhibitor 4.2, UHRF1 binding 0.7, MBD2 DNA inh 1.1, LEDGF integ inh 16.2*, IN multimer up 0.2, TRFRET interf -1.0 and LEDGF integ conf -10.3.
`COc1ccccc1Cc1c(-c2ccc(C)cc2)nc2c(C)cc(Br)cn12` gave ASAP1 inh -3.3, TCR-CD3 inh -7.4, ARFGAP1 inhibitor -7.2, UHRF1 binding 1.6, MBD2 DNA inh 0.5 and LEDGF integ inh 4.6.
For COc1ccc(Nc2nc3cc(-c4ccccc4C)sc3c(=O)n2C)cc1OC the results were ASAP1 inh 6.2, TCR-CD3 inh 3.5, ARFGAP1 inhibitor 20.7, UHRF1 binding -0.5, MBD2 DNA inh -6.4 and LEDGF integ inh 5.4.
For O=C(COC(=O)c1ccccc1Cl)NCc1ccco1 the results were ASAP1 inh -4.6, TCR-CD3 inh 5.1, ARFGAP1 inhibitor -5.4, UHRF1 binding 7.8, MBD2 DNA inh 10.0 and LEDGF integ inh 2.8.
CCOC(=O)[C@]12CCCC=C1N(CCCOC)C(=O)[C@@H]2CC(=O)N1CCCCC1 was read as UHRF1 binding -0.1, MBD2 DNA inh 3.8 and LEDGF integ inh -2.5.
CCOc1ccc(Cc2c(C)[nH]c3ccc(C(=O)O)cc3c2=S)cc1 was read as ASAP1 inh -1.9, TCR-CD3 inh 9.0, ARFGAP1 inhibitor -3.2, UHRF1 binding 2.8, MBD2 DNA inh 2.4, LEDGF integ inh 13.9*, IN multimer up 1.3, TRFRET interf -4.9 and LEDGF integ conf 2.5.
